Assay results from ChEMBL document CHEMBL4265993, “Antibacterial Cyclic Lipopeptide Enamidonins with an Enamide-Linked Acyl Chain from a Streptomyces Species” (2018).
Converted amounts (≈) assume the structure as drawn. The source made the active and inactive calls. The calls are words filed in the database; no cut-off is given here.

Columns and labels:
Format in all cases: functional
Staphylococcus aureus [1] = assay: Antibacterial activity against methicillin-resistant Staphylococcus aureus CCARM 3167 after 24 hrs by two-fold serial dilution method; details: CCARM 3167, 24 h
Method in brief: (§1)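 MIC by broth microdilution. Bacteria were grown to mid-log phase in appropriate growth media and seeded into 96-well plates at 10^5 cells/mL. Compounds, with ciprofloxacin as reference, were prepared in DMSO and tested as serial 2-fold dilutions. MICs were determined in triplicate.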

Staphylococcus aureus [2] = assay: Antibacterial activity against quinolone-resistant Staphylococcus aureus CCARM 3505 after 24 hrs by two-fold serial dilution method; details: CCARM 3505, 24 h; method in brief: as §1
Enterococcus faecalis = assay: Antibacterial activity against Enterococcus faecalis KCTC 5191 after 24 hrs by two-fold serial dilution method; details: KCTC 5191, 24 h
Method in brief: (§2)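 Broth microdilution MIC. Bacteria grown to mid-log phase in appropriate media and seeded in 96-well microtiter plates at 10^5 cells/mL. Treated with serial 2-fold dilutions of compounds prepared in DMSO, with ciprofloxacin as the reference drug. MIC determined in triplicate.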

Bacillus subtilis [3] = assay: Antibacterial activity against Bacillus subtilis KCTC 1021 after 24 hrs by two-fold serial dilution method; details: KCTC 1021, 24 h; method in brief: as §2
Acinetobacter baumannii = assay: Antibacterial activity against Acinetobacter baumannii KCTC 2508 after 24 hrs by two-fold serial dilution method; details: KCTC 2508, 24 h; method in brief: as §2
Escherichia coli = assay: Antibacterial activity against Escherichia coli CCARM 1356 after 24 hrs by two-fold serial dilution method; details: CCARM 1356, 24 h; method in brief: as §2
Staphylococcus aureus [4] = assay: Antibacterial activity against methicillin-resistant Staphylococcus aureus CCARM 3506 after 24 hrs by two-fold serial dilution method; details: CCARM 3506, 24 h; method in brief: as §1
Staphylococcus aureus [5] = assay: Antibacterial activity against quinolone-resistant Staphylococcus aureus CCARM 3519 after 24 hrs by two-fold serial dilution method; details: CCARM 3519, 24 h; method in brief: as §1
Staphylococcus aureus [6] = assay: Antibacterial activity against Staphylococcus aureus RN4220 after 24 hrs by two-fold serial dilution method; details: RN4220, 24 h; method in brief: as §2
Streptococcus pneumoniae = assay: Antibacterial activity against Streptococcus pneumoniae KCTC 5412 after 24 hrs by two-fold serial dilution method; details: KCTC 5412, 24 h; method in brief: as §2
Pseudomonas aeruginosa = assay: Antibacterial activity against Pseudomonas aeruginosa KCTC 2004 after 24 hrs by two-fold serial dilution method; details: KCTC 2004, 24 h; method in brief: as §2
Bacillus subtilis [7] = assay: Antibacterial activity against Bacillus subtilis assessed as diameter of inhibition zone after 24 hrs by disk diffusion method
Method in brief: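 Disk diffusion. B. subtilis colonies cultured 24 h at 28 °C were suspended in sterile distilled water and inoculated onto nutrient agar. A 6 mm i.d. paper disk holding sample was placed on the plate, which was incubated 24 h at 28 °C. Read-out was the inhibition zone.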

Row | SMILES | MIC (Staphylococcus aureus [1]) | MIC (Staphylococcus aureus [2]) | MIC (Enterococcus faecalis) | MIC (Bacillus subtilis [3]) | MIC (Acinetobacter baumannii) | MIC (Escherichia coli) | MIC (Staphylococcus aureus [4]) | MIC (Staphylococcus aureus [5]) | MIC (Staphylococcus aureus [6]) | MIC (Streptococcus pneumoniae) | MIC (Pseudomonas aeruginosa) | diameter of the inhibition zone (DIZ) (Bacillus subtilis [7]) | Activity (Bacillus subtilis [7])
1 | O=C(O)c1cn(C2CC2)c2cc(N3CCNCC3)c(F)cc2c1=O [CIPROFLOXACIN] | 4 µg/mL (≈ 12.1 µM) | 32 µg/mL (≈ 96.6 µM) | 1 µg/mL (≈ 3.02 µM) | 0.0312 µg/mL (≈ 0.0943 µM) | 0.25 µg/mL (≈ 0.754 µM) | 64 µg/mL (≈ 193 µM) | – | – | – | – | – | – | –
2 | C[C@@H](O)CC/C=C/CCC/C=C/C=C/C(=O)N/C=C/C(=O)NC[C@H]1NC(=O)[C@H](Cc2ccccc2)NC(=O)CN2C(=O)[C@H](CNC1=O)NC2(C)C | > 128 µg/mL | > 128 µg/mL | > 128 µg/mL | 4 µg/mL (≈ 5.67 µM) | > 128 µg/mL | > 128 µg/mL | > 128 µg/mL | > 128 µg/mL | > 128 µg/mL | > 128 µg/mL | > 128 µg/mL | 15 mm | –
3 | CC(C)C[C@@H]1NC(=O)CN2C(=O)[C@H](CNC(=O)[C@@H](CNC(=O)/C=C/NC(=O)/C=C/C=C/CCC/C=C/CC[C@@H](C)O)NC1=O)NC2(C)C | 32 µg/mL (≈ 47.6 µM) | 16 µg/mL (≈ 23.8 µM) | 8 µg/mL (≈ 11.9 µM) | 16 µg/mL (≈ 23.8 µM) | > 128 µg/mL | > 128 µg/mL | 8 µg/mL (≈ 11.9 µM) | 16 µg/mL (≈ 23.8 µM) | > 128 µg/mL | > 128 µg/mL | > 128 µg/mL | 13.5 mm | –
4 | CC[C@H](C)[C@@H]1NC(=O)[C@H]([C@@H](C)O)NC(=O)[C@@H](N)CNC(=O)[C@@H](CNC(=O)/C=C/NC(=O)/C=C/C=C/CCC/C=C/CC[C@@H](C)O)NC1=O | – | – | – | – | – | – | – | – | – | – | – | – | inactive
5 | CC[C@H](C)[C@@H]1NC(=O)[C@H]([C@@H](C)O)N2C(=O)[C@H](CNC(=O)[C@@H](CNC(=O)/C=C/NC(=O)/C=C/C=C/CCC/C=C/CC[C@@H](C)O)NC1=O)NC2(C)C | 64 µg/mL (≈ 89.4 µM) | 32 µg/mL (≈ 44.7 µM) | 64 µg/mL (≈ 89.4 µM) | 16 µg/mL (≈ 22.3 µM) | > 128 µg/mL | > 128 µg/mL | 16 µg/mL (≈ 22.3 µM) | 32 µg/mL (≈ 44.7 µM) | 32 µg/mL (≈ 44.7 µM) | > 128 µg/mL | > 128 µg/mL | 13.5 mm | –
6 | CC(C)C[C@@H]1NC(=O)CNC(=O)[C@@H](N)CNC(=O)[C@@H](CNC(=O)/C=C/NC(=O)/C=C/C=C/CCC/C=C/CC[C@@H](C)O)NC1=O | – | – | – | – | – | – | – | – | – | – | – | – | inactive
7 | C[C@@H](O)CC/C=C/CCC/C=C/C=C/C(=O)N/C=C/C(=O)NC[C@H]1NC(=O)[C@H](Cc2ccccc2)NC(=O)CNC(=O)[C@@H](N)CNC1=O | – | – | – | – | – | – | – | – | – | – | – | – | inactive
